Tests used:
[1] = molecular target: T1, Heat shock protein HSP 90-beta (Homo sapiens, UniProt P08238); assay: Inhibition of Her2 degradation in human breast cancer SKBr3 cell line; type: functional, cell-based
Procedure, shortened: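 Fixed in cold methanol, blocked, then probed overnight at 4 °C with anti-Her2, then HRP anti-rabbit and ECL luminescence. Normal rabbit IgG background was subtracted.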

[2] = test system: MDA-MB-468; assay: Antimitotic activity in human breast cancer MDA-MB-468 cell line; type: functional, cell-based
Procedure, shortened: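 MDA-MB-468 cells seeded at 8000/well, attached overnight, then exposed to drug or DMSO vehicle for 24 h at 37 °C, 5% CO2. Cells fixed in cold methanol, blocked, then probed with Tg-3 antibody against mitotically phosphorylated nucleolin, followed by HRP anti-mouse IgM and ECL luminescence. IC50 taken as the concentration that doubles luminescence over vehicle.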

[3] = molecular target: T1, Heat shock protein HSP 90-beta; assay: Inhibitory activity against Hsp90 in human breast cancer SKBr3 cell line; type: cell-based
[4] = molecular target: T1, Heat shock protein HSP 90-beta; assay: Inhibitory activity against Hsp90 in human breast cancer MDA-MB-468 cell line; type: cell-based
[5] = test system: SK-BR-3; assay: Growth inhibition in human breast cancer SKBr3 cell line using SRB; type: functional, cell-based
[6] = test system: MDA-MB-468; assay: Growth inhibition in human breast cancer MDA-MB-468 cell line using SRB; type: functional, cell-based
Procedure, shortened: (§1)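 Sulforhodamine B growth assay. Plating densities were 6000 (SKBr3), 8000 (MDA-MB-468) or 10,000 (MRC-5) cells/well, attached overnight. Drug, added in triplicate, was 1:1 serially diluted with DMSO or PBS vehicle. Exposure lasted 72 h, then cells were fixed with TCA and stained with 0.4% SRB.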

[7] = molecular target: Heat shock protein HSP 90 (Mus musculus); assay: Binding affinity to Hsp90 in mouse lung tissue
[8] = test system: MRC5; assay: Cytotoxicity against normal lung fibroblast MRC5 cell line; type: functional, cell-based; conditions: Homo sapiens; procedure, shortened: as §1
[9] = molecular target: Heat shock protein HSP 90 (Mus musculus); assay: Binding affinity to Hsp90 in mouse heart tissue
[10] = Solubility in water; type: physicochemical

T1 sequence (P08238 whole entry): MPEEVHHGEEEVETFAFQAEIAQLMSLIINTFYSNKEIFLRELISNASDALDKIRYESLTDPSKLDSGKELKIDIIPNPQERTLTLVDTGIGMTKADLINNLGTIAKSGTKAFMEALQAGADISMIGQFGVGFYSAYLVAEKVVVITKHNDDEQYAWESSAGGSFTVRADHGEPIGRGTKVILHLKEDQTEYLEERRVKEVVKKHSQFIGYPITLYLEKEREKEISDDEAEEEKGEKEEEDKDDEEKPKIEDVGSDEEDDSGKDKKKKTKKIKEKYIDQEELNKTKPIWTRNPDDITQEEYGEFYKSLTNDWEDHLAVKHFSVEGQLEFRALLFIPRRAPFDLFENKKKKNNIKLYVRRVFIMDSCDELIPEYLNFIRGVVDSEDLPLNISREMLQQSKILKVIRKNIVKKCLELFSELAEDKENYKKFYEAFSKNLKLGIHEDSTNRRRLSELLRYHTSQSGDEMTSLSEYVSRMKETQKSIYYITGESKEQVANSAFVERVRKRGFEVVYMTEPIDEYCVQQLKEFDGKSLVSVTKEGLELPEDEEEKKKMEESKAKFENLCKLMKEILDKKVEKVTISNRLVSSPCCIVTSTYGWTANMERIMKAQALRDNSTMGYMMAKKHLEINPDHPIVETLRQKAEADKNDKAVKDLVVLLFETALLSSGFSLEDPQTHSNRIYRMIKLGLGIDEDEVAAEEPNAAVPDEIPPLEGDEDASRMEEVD

| SMILES | IC50 [1] [nM] | IC50 [2] [nM] | EC50 [3] [nM] | EC50 [4] [nM] | IC50 [5] [nM] | IC50 [6] [nM] | EC50 [7] [nM] | EC50 [9] [µM] | solubility [10] [µg/mL] | IC50 [8] [nM] |
| --- | --- | --- | --- | --- | --- | --- | --- | --- | --- | --- |
| C#CCCCn1c(Cc2cc3c(cc2Br)OCO3)nc2c(N)nc(F)nc21 | 210 | 310 | 56.5 | 30.5 | 215 | 350 |  |  |  |  |
| C#CCCCn1c(Cc2cc(OC)c(OC)cc2Cl)nc2c(N)nc(F)nc21 | 30000 | > 50000 | 4600 | 4500 | 20600 | 27300 |  |  |  |  |
| C#CCCCn1c(Cc2cc3c(cc2Cl)OCO3)nc2c(N)nc(F)nc21 | 300 | 450 | 77.2 | 51.2 | 250 | 440 |  |  |  |  |
| C#CCCCn1c(Cc2cc(OC)c(OC)cc2I)nc2c(N)nc(F)nc21 | > 50000 | > 50000 | > 15000 | > 15000 | > 50000 | > 50000 |  |  |  |  |
| C#CCCCn1c(Sc2cc3c(cc2Br)OCO3)nc2c(N)ncnc21 | 365 | 530 | 50.4 | 77.1 |  | 560 |  |  |  |  |
| C#CCCCn1c(Cc2cc(OC)c(OC)cc2Br)nc2c(N)nc(F)nc21 | > 50000 | > 50000 | > 15000 | > 15000 | 55000 | > 50000 |  |  |  |  |
| CC(C)NCCCn1c(Sc2cc3c(cc2Br)OCO3)nc2c(N)ncnc21 |  | 375 |  |  | 142 | 270 |  |  | > 5000 |  |

The next compounds have a lower IC50 [2] than those just listed; values first:

| IC50 [1] [nM] | IC50 [2] [nM] | EC50 [3] [nM] | EC50 [4] [nM] | IC50 [5] [nM] | IC50 [6] [nM] | EC50 [7] [nM] | EC50 [9] [µM] | solubility [10] [µg/mL] | SMILES | IC50 [8] [nM] |
| --- | --- | --- | --- | --- | --- | --- | --- | --- | --- | --- |
| 80 | 100 | 50.4 | 39.1 | 45 | 90 | 2400 | 6.9 | > 5000 | CC(C)NCCCn1c(Cc2cc3c(cc2I)OCO3)nc2c(N)nc(F)nc21 | > 5000 |
| 100 | 184 | 10.8 | 10.9 | 90 | 170 |  |  |  | C#CCCCn1c(Sc2cc3c(cc2I)OCO3)nc2c(N)ncnc21 |  |
| 90 | 180 | 22.3 | 23.7 | 90 | 150 |  |  |  | C#CCCCn1c(Cc2cc3c(cc2I)OCO3)nc2c(N)nc(F)nc21 |  |
|  | 70 |  |  |  | 58 |  |  | > 5000 | CC(C)NCCCn1c(Sc2cc3c(cc2I)OCO3)nc2c(N)ncnc21 [PU-H71] | 1000 |
